{"source": "paper PMC4489158", "about": "(Biochemistry, 2009)", "key": {"[1]": {"test_system": "γ-secretase cleavage of APLP1 (APLP1 ICD production)", "assay": "ICD in vitro generation", "format": "biochemical, human", "conditions": "for effect on ICD production from APLP1: tested between 100 and 500 µM"}, "[2]": {"test_system": "γ-secretase (Aβ42, Aβ38, Aβ40 production)", "conditions": "cited from earlier work"}, "[3]": {"molecular_target": "γ-secretase cleavage of APLP2 (APLP2 ICD production) (Cricetulus griseus, UniProt A0A061HTR1+A0A061IL97+A0A8C2QG42+G3HNF2)", "assay": "ICD in vitro generation", "format": "biochemical, human", "conditions": "for effect on ICD production from APLP2: tested between 100 and 500 µM"}, "[4]": {"molecular_target": "γ-secretase cleavage of APP (APP ICD production) (Cricetulus griseus, UniProt A0A061HTR1+A0A061IL97+A0A8C2QG42+G3HNF2)", "assay": "ICD in vitro generation", "format": "biochemical, human", "conditions": "for effect on ICD production from APP: tested between 100 and 500 µM; for concentration at which APP ICD production is decreased: microsomes"}, "[5]": {"test_system": "γ-secretase processing of APLP1 (APLP1 CTFs)", "assay": "CTF accumulation in intact CHO cells expressing APLP1-His", "format": "cell-based, Chinese hamster", "conditions": "overnight (14 h)", "outline": "(§1)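 CHO cells stably expressing full-length human His-tagged APP or APLP1 (zeocin selection) were grown to confluence in six-well plates, then treated overnight (~14 h) with test compound or vehicle. Cells were lysed in NP-40 buffer with protease inhibitors. Equal protein (BCA) was immunoblotted with TetraHis antibody and ECL. CTF bands were quantified as fold over vehicle, with at least three measurements, and significance was assessed by two-way ANOVA.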"}, "[6]": {"test_system": "γ-secretase processing of APP (APP CTFs)", "assay": "CTF accumulation in intact CHO cells expressing APP-His", "format": "cell-based, Chinese hamster", "conditions": "overnight (14 h)", "outline": "as §1"}, "[7]": {"conditions": "cited from earlier work"}}, "data": [{"molecule": "C[C@H](NC(=O)Cc1cc(F)cc(F)c1)C(=O)NC(C(=O)OC(C)(C)C)c1ccccc1", "note": "(stereo partly drawn) [DAPT, N-[N-(3,5-difluoro-phenacetyl)-l-alanyl]-S-phenylglycine tert-butyl ester]", "values": [{"measurement": "IC50", "setting": "[1]; read-out: IC50 of γ-secretase processing of APLP1 (ICD production)", "value": 0.0957, "unit": "µM"}]}, {"molecule": "propan-2-yl 2-[4-(4-chlorobenzoyl)phenoxy]-2-ethylpropanoate [fenofibrate]", "values": [{"measurement": "effect on level of production of Aβ38", "setting": "[2]", "value": "reduces"}, {"measurement": "effect on level of production of Aβ42", "setting": "[2]", "value": "increases"}, {"measurement": "effect on levels of Aβ40", "setting": "[2]", "value": "almost unchanged"}, {"measurement": "effect on ICD production from APLP1", "setting": "[1]", "value": "unaffected"}, {"measurement": "effect on ICD production from APLP2", "setting": "[3]", "value": "unaffected"}, {"measurement": "effect on ICD production from APP", "setting": "[4]", "value": "unaffected"}]}, {"molecule": "C[C@H](NC(=O)Cc1cc(F)cc(F)c1)C(=O)N[C@H]1N=C(c2ccccc2)c2ccccc2N(C)C1=O", "note": "[compound E, (2S)-2-{[(3,5-Difluorophenyl)acetyl]amino}-N-[(3S)-1-methyl-2-oxo-5-phenyl-2,3-dihydro-1H-1,4-benzodia-zepin-3-yl]propanamide]", "values": [{"measurement": "concentration needed for a 2-fold increase in CTF band signal, APLP1", "setting": "[5]", "value": "0.24 ± 0.22", "unit": "nM"}, {"measurement": "concentration needed for a 2-fold increase in CTF band signal, APP", "setting": "[6]", "value": "0.27 ± 0.01", "unit": "nM"}]}, {"molecule": "C[C@@H](C(=O)O)c1ccc(-c2ccccc2)c(F)c1", "note": "[R-flurbiprofen, 2-(3-fluoro-4-phenylphenyl)propanoate]", "values": [{"measurement": "effect on Aβ38 levels", "setting": "[2]", "value": "increase"}, {"measurement": "effect on Aβ42 levels", "setting": "[2]", "value": "reducing"}, {"measurement": "effect on ICD production from APLP1", "setting": "[1]", "value": "unaffected"}, {"measurement": "effect on ICD production from APLP2", "setting": "[3]", "value": "weak inhibitory effect"}, {"measurement": "concentration at which APP ICD production is decreased", "setting": "[4]", "value": "≥ 400", "unit": "µM"}, {"measurement": "effect on ICD production from APP", "setting": "[4]", "value": "weakly inhibited"}, {"measurement": "brain penetrance", "setting": "[7]", "value": "poor"}]}, {"molecule": "CC(C(=O)O)c1cccc(Oc2cc(Cl)cc(Cl)c2)c1", "note": "(centres unmarked) [FT-9, 2-[3-(3,5-dichlorophenoxy)phenyl]propanoic acid]", "values": [{"measurement": "reduction of APLP1 ICDs", "setting": "[1]; 500 µM, highest concentration tested", "value": "~ 38%"}, {"measurement": "concentration at which APLP1 ICD production is decreased", "setting": "[1]; microsomes", "value": "≥ 100", "unit": "µM"}, {"measurement": "concentration causing significant accumulation of APLP1 CTFs", "setting": "[5]", "value": "≥ 20", "unit": "µM"}, {"measurement": "concentration required to cause a 2-fold increase in APLP1 CTFs", "setting": "[5]", "value": "25.7 ± 8.9", "unit": "µM"}, {"measurement": "concentration at which APLP2 ICD production is decreased", "setting": "[3]; microsomes", "value": "≥ 100", "unit": "µM"}, {"measurement": "inhibition at 500 µM", "setting": "[3]; read-out: reduction of APLP2 ICDs", "value": "70 to 75", "unit": "%"}, {"measurement": "concentration at which APP ICD production is decreased", "setting": "[4]", "value": "≥ 100", "unit": "µM"}, {"measurement": "inhibition at 500 µM", "setting": "[4]; read-out: reduction of APP ICDs", "value": "70 to 75", "unit": "%"}, {"measurement": "concentration causing accumulation of APP CTFs", "setting": "[6]", "value": "≥ 5", "unit": "µM"}, {"measurement": "concentration required to cause a 2-fold increase in APP CTFs", "setting": "[6]", "value": "3.4 ± 0.4", "unit": "µM"}]}]}
